Bioassay records: PubChem BioAssay, several laboratories
hERG rescue: shields human hERG channel from block by proarrhythmic agents. Q12809. CHO-hERG, FluxOR thallium flux, dofetilide IC70 present. activation (rescue from dofetilide block), less the hit threshold, % at 10 µM. hit rate 0.51% among 310,000;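 active = activation above the mean of controls blocked by dofetilide plus 5 SD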;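 also: thallium influx through hERG after potassium depolarization seen as dye fluorescence rise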
KCNQ1 block: inhibitors of human KCNQ1 potassium channel | hit rate 1.3% among 310,000 | AID 2642 | CHO-K1 KCNQ1, FluxOR thallium flux fluorescence; hits give high values | P51787 | B-score at 10 µM;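 active = compounds whose thallium flux B-score, printed positive for inhibition, exceeds three library SD while starting fluorescence stays within three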;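 also: channel opened by potassium depolarization with thallium stimulus after 20 min compound exposure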
KCNK9 inh: inhibitors of human KCNK9 two-pore domain potassium channel | hit rate 1.2% among 310,000 | B-score at 10 µM | HEK293 KCNK9, FluxOR thallium flux fluorescence; hits give low values;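 active = ratio B-score over 3 SD below the library mean, with starting fluorescence within 5 SD of its mean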;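 also: negative B-score means less thallium flux so channel inhibition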
Target sequence (Q9NPC2 whole entry, looked up, the tested form may be a part): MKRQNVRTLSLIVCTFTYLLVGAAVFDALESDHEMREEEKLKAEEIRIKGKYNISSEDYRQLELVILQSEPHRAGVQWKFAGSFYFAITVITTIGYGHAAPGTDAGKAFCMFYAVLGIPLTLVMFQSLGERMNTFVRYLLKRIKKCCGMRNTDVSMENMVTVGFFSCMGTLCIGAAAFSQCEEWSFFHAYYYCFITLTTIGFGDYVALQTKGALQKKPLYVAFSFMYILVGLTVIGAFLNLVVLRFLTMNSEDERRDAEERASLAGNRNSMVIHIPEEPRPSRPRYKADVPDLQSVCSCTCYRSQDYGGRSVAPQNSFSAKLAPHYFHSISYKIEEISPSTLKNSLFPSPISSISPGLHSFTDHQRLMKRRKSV
KCNK3 inh: human KCNK3 channel inhibition, primary screen | O14649 | CHO-KCNK3 thallium flux, FluxOR fluorescence; hits give low values | B-score at 10 µM | hit rate 0.84% among 340,000 | AID 602410;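 active = B-score under library mean minus 4 SD, starting fluorescence ratio at most library mean plus 5 SD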;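 also: more negative B-score means stronger inhibition of thallium flux through KCNK3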
KCNQ1 pot: potentiates or activates the human KCNQ1 potassium channel. B-score at 10 µM. CHO-K1 KCNQ1, thallium flux FluxOR fluorescence; hits give high values. P51787. hit rate 0.35% among 310,000;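 active = fluorescence ratio B-score, a plate-corrected score, at least three library SD, with initial intensity B-score within 5 SD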
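Material: CHO-K1 cells stably expressing KCNQ1. Medium: assay buffer for compound exposure, DMSO matched across wells. Reagent: K+/Tl+ depolarizing stimulus. Compound dosing: single-concentration screen. Times: 37 °C overnight plating, 90-min dark dye load, 20-min compound pretreatment. Technique: FluxOR Tl+ flux fluorescence.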
Cl transport mod: KCC2 (human) Cl- transport modulation | B-score of Tl+ flux slope (higher = more flux/activation; lower = inhibition) at 10 µM | hit rate 2.2% among 190,000 | Q9H2X9 | KCC2 cells, thallium flux FluoZin-2 fluorescence;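 active = thallium flux slope and its plate-corrected score both differing from the plate sample mean at a set confidence after two filtering rounds, in either direction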;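 also: slope of fluorescence scaled to starting intensity during 10 to 20 s after thallium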
KCNK9 block conf: human KCNK9 inhibitor confirmation; shares compounds with KCNK9 inh; hit rate 43% among 4,900; AID 492992; inhibition, % at 10 µM; HEK293 KCNK9 cells, FluxOR thallium flux fluorescence;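 active = thallium signal inhibited by more than 5 SD of the compound-free buffer control wells, on both duplicate plates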;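 also: 0% = assay buffer control wells without compound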
Kir2-1 spec: selectivity of KCNK9 modulators against mouse Kir2.1. AID 492993. shares compounds with KCNK9 inh. hit rate 4% among 4,900. Kir2.1 cells, FluxOR thallium flux fluorescence. inhibition, % at 10 µM;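 active = thallium signal drop more than 5 SD beyond the mean of the no-compound control wells, seen in both duplicate plates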;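 also: signal is fluorescence rise after thallium addition divided by baseline fluorescence; plate controls were assay buffer only for no effect and full block by chlorpromazine control for full effect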
HEK293 Tl ctr: second counter-screen for KCNK9 modulators: effect in non-induced cells; shares compounds with KCNK9 inh; non-induced KCNK9-HEK293, FluxOR thallium flux; inhibition, % at 10 µM; hit rate 40% among 4,900;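 active = thallium signal drop beyond 5 SD of the untreated control mean, on both duplicate plates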;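 also: plate controls were buffer only IC0 wells for no effect and SID17386958 at its maximal inhibitory level for full effect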
Numbers without * were called inactive; i = inactive; / = no result shown. A selection: hits, their analogues and other compounds. The true share with any hit is near 4.1%.

SMILES	hERG rescue	KCNQ1 block	KCNK9 inh	KCNK3 inh	KCNQ1 pot	Cl transport mod	KCNK9 block conf	Kir2-1 spec	HEK293 Tl ctr
COc1ccc(CC(=O)Nc2cc(Cl)ccc2C(=O)O)cc1	-11	i	i	i	i	-1.1	/	/	/
Clc1ccc(C2=NN(c3ccccc3)C(c3ccco3)C2)cc1 (centres undefined)	-4	i	i	i	i	0.33	/	/	/
Cc1cc(C(=O)OCC(=O)NC2(C#N)CCCCC2)c(C)o1	/	/	/	i	/	/	/	/	/
O=c1c(Cc2ccc(Cl)cc2Cl)c(O)ccn1Cc1ccc(Cl)cc1	-9	8*	i	i	i	-0.71	i	i	i
CC(C)(C)c1ccc(S(=O)(=O)NNC(=O)c2cc3ccccc3[nH]2)cc1	-15	i	i	i	i	/	/	/	/
CCOC(=O)CCCn1ncn2c(cc3occc32)c1=O	-10	i	i	i	i	0.31	/	/	/
COCCN1C(=O)C(=O)/C(=C(/O)c2ccc(S(=O)(=O)N3CCOCC3)cc2)C1c1cccc(OC)c1 (centres undefined)	-5	i	i	i	i	/	/	/	/
CN(c1ccc(C(=O)NCc2ccc3c(c2)OCO3)cc1)S(=O)(=O)c1ccccc1	-12	i	i	i	i	-0.25	/	/	/
COC(=O)c1c(NC(NC(=O)CC(C)C)C(Cl)(Cl)Cl)sc2c1CCC2 (centres undefined)	-12	i	-9.7*	i	i	1.2	i	i	49%*
CCOC(=O)c1cc(CC)sc1NC(=O)CCC(=O)O	-2	i	i	i	i	-1.3	/	/	/
O=C(O)c1cnn(-c2nc(-c3ccc(Cl)c(Cl)c3)cs2)c1C(F)(F)F	-4	i	i	i	i	/	i	i	i
c1ccc(CSc2nnc(-c3sccc3-n3cccc3)o2)cc1	-10	i	-8.3*	i	i	-0.19	i	i	35%*
c1ccc(Cn2nnc3c(N4CCN(Cc5ccc6c(c5)OCO6)CC4)ncnc32)cc1	-10	i	i	i	i	0.59	/	/	/
Cc1cc2ncn(CS(C)(=O)=O)c2cc1C	-14	i	i	i	i	0.1	/	/	/
CCC(CC)=N/N=C/c1c(O)n(CC)c2cc(C3=NNC(=O)CC3)ccc12	-5	i	i	i	i	-0.0064	/	/	/
CCOC(=O)C(C)Sc1nc2ccccc2c(=O)n1CC (centres undefined)	/	/	/	i	/	-2.5	/	/	/
CCN(CC)S(=O)(=O)c1ccc(-c2csc(C)n2)cc1	-22	i	i	i	i	/	/	/	/
C=CCc1ccccc1OCC(O)CN1CCN(CCN2C(=O)c3cccc4cccc(c34)C2=O)CC1 (centres undefined)	-31	i	i	i	i	0.078	i	i	i
CC1CC(C)(C)OC(C[N+]2(C)CCCCC2)O1 (centres undefined)	0	i	i	i	i	1.2	/	/	/
CCc1ccc(C2C(C(=O)O)c3ccccc3C(=O)N2C)cc1 (centres undefined)	-3	i	i	i	i	-0.33	/	/	/
COCC(C)n1c(SCc2nc3ccccc3c(=O)[nH]2)nc2ccccc2c1=O (centres undefined)	-15	i	i	i	i	-0.085	/	/	/
CC(C)CC(c1nnnn1C(C)C)N1CCN(c2cccc(Cl)c2)CC1 (centres undefined)	-5	i	-9.9*	i	i	-0.59	44%*	i	40%*
CCOc1ccccc1NC(=O)CSc1nc2ccccc2nc1N1CCCC1	-16	6*	-8.6*	i	i	/	i	i	i
CC1(C)C2CC=C(/C=N/NC(=S)NCCc3ccccc3)C1C2 (centres undefined)	-18	i	i	i	i	-0.54	i	i	i
O=C(NCc1ccccc1)/C(=C/c1ccc(OC(F)F)cc1)c1ccccc1	-7	i	-11*	i	i	-0.84	40%*	i	50%*
SMILES	hERG rescue	KCNQ1 block	KCNK9 inh	KCNK3 inh	KCNQ1 pot	Cl transport mod	KCNK9 block conf	Kir2-1 spec	HEK293 Tl ctr
O=S1(=O)c2ccc(Br)cc2N2CC[C@H](C2)N1Cc1ccc(Cl)cc1	/	/	/	i	/	/	/	/	/
CCOC(=O)C1CCN(Cc2cc(=O)oc3cc(C)c(Cl)cc23)CC1	-3	i	i	i	i	/	i	i	i
COc1cccc([C@@H]2Oc3ccc(OC)cc3C(=O)[C@H]2OC(=O)N[C@H](C)C2CCCCC2)c1	-6	i	-8.7*	/	i	0.23	49%*	i	42%*
O=C(NCCOc1ccc(Cl)cc1)c1ccc2ccccc2n1	-10	i	i	i	i	-0.0053	i	i	i
Cc1nc(N2CCC(C)CC2)c2nnn(Cc3ccccc3)c2n1	-5	i	i	i	i	-0.3	i	i	i
CN(CCc1ccccc1)C(=O)c1cc(COc2ccc(F)cc2Cl)on1	-8	i	i	i	i	/	i	i	i
c1ccc(-c2cc3ccccc3nc2N2CCCC2)cc1	-10	i	i	i	i	/	/	/	/
CCN(CC)S(=O)(=O)c1cccc(-c2nnc(SCCOc3ccccc3C)o2)c1	-15	i	i	i	i	-1.3	i	i	i
Cc1cccc(OCC(O)CN2CCOCC2)c1 (centres undefined)	-7	i	i	i	i	/	/	/	/
COc1ccccc1/C=C(/C(=O)OCC(=O)Nc1ccccc1C(C)C)c1ccccc1	-5	i	-9.5*	i	i	0.15	51%*	i	39%*
O=C(NCCc1ccccc1Cl)c1ccc2nc3ccccc3c(=O)n2c1	-8	i	i	i	i	/	/	/	/
Cc1cc(N2CCCCC2)n2ncc(-c3ccc(Cl)cc3)c2n1	-12	i	-11*	i	i	0.11	54%*	i	36%*
Cn1cc(CN2CCC(O)CC2)c(-c2ccc(Oc3ccccc3)cc2)n1	-9	i	i	i	i	-1.8	/	/	/
